Holding throughout (assay type): functional, cell-based
Assay [1] concerns HepG2. Briefly: Cytotoxicity against human HepG2 cells assessed as growth inhibition after 48 hrs by MTT assay. The conditions noted are these: HepG2, 48 h. In a few lines: (§1)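 Cells grown in DMEM with 10% FBS and seeded at 6 × 10^4 cells/mL. Five concentrations per compound added from DMSO, each tested in triplicate. Incubated 48 h at 37 °C under 5% CO2. MTT (4 mg/mL) added, then 4 h further incubation. Medium removed, formazan dissolved in DMSO, absorbance read at 570 nm. IC50 reported as mean ± SD of triplicate experiments. Doxorubicin served as positive control.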
On the technique in general: Tetrazolium dyes change colour on reduction, which living cells bring about.

Assay [2] relates to MCF7. Briefly: Cytotoxicity against human MCF7 cells assessed as growth inhibition after 48 hrs by MTT assay. Particulars: MCF7, 48 h. In a few lines: as §1
The test system of assay [3] is AGS. The experiment in a line: Cytotoxicity against human AGS cells assessed as growth inhibition after 48 hrs by MTT assay. In a few lines: as §1
The subject of assay [4] is A549. Briefly: Cytotoxicity against human A549 cells assessed as growth inhibition after 48 hrs by MTT assay. The conditions noted are these: A549, 48 h. In a few lines:
as §1

The subject of assay [5] is K562. Briefly: Cytotoxicity against human K562 cells assessed as growth inhibition.

One may read the pIC50 as the negative decadic logarithm of the IC50, by convention in mol/L.

Structures are written as SMILES. pIC50: −log10 of the molar value.

With `COC(=O)CC1=C(C)C2=C[C@H](OC(C)=O)[C@@]3(O)C(C)(C)CC[C@H](OC(C)=O)[C@]3(C)[C@H]2CC1=O`, the pIC50 in assay [1] is 5.33; in assay [2] it was 5.68; in assay [3], less than 4.30; in assay [4], 4.84.
As to `COC(=O)CC1=C(C)[C@@H]2[C@@H](OC(C)=O)[C@H](OC(C)=O)[C@@]3(O)C(C)(C)CC[C@H](OC(C)=O)[C@]3(C)[C@H]2CC1=O`, the pIC50 in assay [1] was 4.73; in assay [2] it was 5.10; in assay [3], 4.32; in assay [4], 4.60.
As for `COC(CC1=C(C)[C@@H]2[C@@H](OC(C)=O)[C@H](OC(C)=O)[C@@]3(O)C(C)(C)CC[C@H](OC(C)=O)[C@]3(C)[C@H]2CC1=O)OC`, the pIC50 in assay [1] is 4.97; in assay [2] it was 4.81; in assay [3], 4.34; in assay [4] it was 4.50.
Take `CC(=O)O[C@H]1CCC(C)(C)C2=CC(=O)c3c(cc4occc4c3C)[C@]21C`: the pIC50 in assay [1] is less than 4.30; in assay [2] it was less than 4.30; in assay [3], 5.19; in assay [4] it was 4.61.
In the case of `CC(=O)O[C@H]1CCC(C)(C)[C@]2(O)[C@@H](OC(C)=O)[C@H](O)c3c(cc4occc4c3C)[C@@]12C`, the pIC50 in assay [1], in assay [2], in assay [3] and in assay [4] was less than 4.30 throughout.
With `CO[C@@]12C[C@H]3[C@@H](CC[C@@]4(O)C(C)(C)C[C@H](OC(C)=O)[C@H](OC(C)=O)[C@]34C)[C@@H](C)C1=CC(=O)O2`, the pIC50 was less than 4.30 in assay [1], 4.34 in assay [2], less than 4.30 in assay [3] and less than 4.30 in assay [4].
In the case of `C=C1C2=CC(=O)O[C@]2(OC)C[C@H]2[C@H]1[C@@H](O)C[C@@]1(O)C(C)(C)CC[C@H](OC(C)=O)[C@]21C`, the pIC50 is 4.46 in assay [1], less than 4.30 in assay [2], less than 4.30 in assay [3] and less than 4.30 in assay [4].
Regarding `C=C1C2=CC(=O)O[C@]2(OC)C[C@H]2[C@H]1[C@@H](O)[C@H](OC(C)=O)[C@@]1(O)C(C)(C)CC[C@H](OC(C)=O)[C@]21C`, the pIC50 in assay [1] is 4.41; in assay [2], less than 4.30; in assay [3], less than 4.30; in assay [4] it was less than 4.30.
For `CO[C@@]12C[C@H]3[C@@H](C[C@H](OC(C)=O)[C@@]4(O)C(C)(C)C[C@H](OC(C)=O)[C@H](OC(C)=O)[C@]34C)[C@](C)(O)C1=CC(=O)O2`, the pIC50 is 4.33 in assay [1], less than 4.30 in assay [2], 4.54 in assay [3] and less than 4.30 in assay [4].
In the case of `CC(=O)OC1CC(C)(C)[C@]2(O)C[C@H](O)[C@H]3[C@@H](C)C4=CC(=O)O[C@]4(O)C[C@@H]3[C@@]2(C)[C@H]1OC(C)=O` (stereo partly drawn), the negative-log IC50 (pIC50) in assay [1] was less than 4.30; in assay [2] it was 4.44; in assay [3], less than 4.30; in assay [4], 4.50.
Regarding `CC(=O)O[C@@H]1[C@@H]2[C@H](C=C3OC(=O)C=C3[C@@]2(C)O)[C@@]2(C)[C@@H](OC(C)=O)CCC(C)(C)[C@]2(O)[C@H]1OC(C)=O`, the pIC50 in assay [1] is less than 4.30; in assay [2] it was 4.39; in assay [3], less than 4.30; in assay [4], less than 4.30.
As for `CC(=O)O[C@H]1CC(C)(C)[C@]2(O)CC[C@H]3[C@@H](C)C4=CC(=O)OC4=C[C@@H]3[C@@]2(C)[C@H]1OC(C)=O`, the pIC50 in assay [1], in assay [2], in assay [3] and in assay [4] was less than 4.30 in each case.
Take `COc1cccc2c1C(=O)c1c(O)c3c(c(O)c1C2=O)C[C@@](O)(C(=O)CO)C[C@@H]3O[C@H]1C[C@H](N)[C@H](O)[C@H](C)O1` [DOXORUBICIN]: the pIC50 in assay [1] is 6.23; in assay [2], 6.03; in assay [3] it was 5.92; in assay [4], 6.13.
Consider `C#C[C@@]12O[C@]1(C=O)[C@]1(C)CC[C@H]3C(C)(C)CCC[C@]3(C)[C@H]1CC2=O` [ESCOBARINE A], for which, in assay [5], the negative logarithm of the IC50 (pIC50) is 5.60.
